Test [1] concerns the target ATP-dependent 6-phosphofructokinase, liver type (Homo sapiens) (UniProt P17858). The test is described as follows: Binding affinity to PFKL in human NCI-H358 cells at 1 uM by mass spectrometry based pull down assay. The format is cell-based.
In test [2] the target is COP9 signalosome complex subunit 8 (Homo sapiens) (UniProt Q99627). Description: Binding affinity to COPS8 in human NCI-H23 cells at 1 uM by mass spectrometry based pull down assay. The class given is cell-based.
For test [3], the target named is Endothelial differentiation-related factor 1 (Homo sapiens) (UniProt O60869). Description: Binding affinity to EDF1 in human NCI-H23 cells at 1 uM by mass spectrometry based pull down assay. The format is cell-based.
The target in test [4] is E3 ubiquitin-protein ligase HUWE1 (Homo sapiens) (UniProt Q7Z6Z7). Description: Binding affinity to HUWE1 in human NCI-H358 cells at 1 uM by mass spectrometry based pull down assay. The class given is cell-based.
In test [5] the target is Cancer-related nucleoside-triphosphatase (Homo sapiens) (UniProt Q9BSD7). The test is described as follows: Binding affinity to NTPCR in human NCI-H23 cells at 1 uM by mass spectrometry based pull down assay. The class given is cell-based.
For test [6], the target named is Proteasome activator complex subunit 1 (Homo sapiens) (UniProt Q06323). The test is described as follows: Binding affinity to PSME1 in human NCI-H23 cells at 1 uM by mass spectrometry based pull down assay. The format is cell-based.
Sequence of Proteasome activator complex subunit 1 (Homo sapiens) (Q06323 whole entry, one chain of several): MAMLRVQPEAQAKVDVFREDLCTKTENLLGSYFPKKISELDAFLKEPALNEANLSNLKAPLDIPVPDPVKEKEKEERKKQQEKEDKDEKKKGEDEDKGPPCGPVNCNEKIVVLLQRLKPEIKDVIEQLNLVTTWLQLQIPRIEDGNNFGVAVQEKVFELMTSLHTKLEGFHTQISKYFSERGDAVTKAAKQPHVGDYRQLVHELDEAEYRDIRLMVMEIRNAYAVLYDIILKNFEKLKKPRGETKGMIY
Test [7] has as its system NCI-H23. Description: Binding affinity to PSMA5 in human NCI-H23 cells at 1 uM by mass spectrometry based pull down assay. The format is cell-based.
In test [8] the target is Leucine-rich PPR motif-containing protein, mitochondrial (Homo sapiens) (UniProt P42704). Description: Binding affinity to LRPPRC in human NCI-H358 cells at 1 uM by mass spectrometry based pull down assay. The class given is cell-based.
Test [9] has as its system NCI-H23. The test is described as follows: Binding affinity to NDUFS7 in human NCI-H23 cells at 1 uM by mass spectrometry based pull down assay. The class given is cell-based.
Test [10] addresses Importin subunit beta-1 (Homo sapiens) (UniProt Q14974). Description: Binding affinity to KPNB1 in human NCI-H358 cells at 1 uM by mass spectrometry based pull down assay. The format is cell-based.
Test [11] addresses Protein arginine N-methyltransferase 5 (Homo sapiens) (UniProt O14744). The test is described as follows: Binding affinity to PRMT5 in human NCI-H358 cells at 1 uM by mass spectrometry based pull down assay. The format is cell-based.
The target of test [12] is T1, Dual specificity mitogen-activated protein kinase kinase 4 (Homo sapiens) (UniProt P45985).
T1 sequence (whole entry): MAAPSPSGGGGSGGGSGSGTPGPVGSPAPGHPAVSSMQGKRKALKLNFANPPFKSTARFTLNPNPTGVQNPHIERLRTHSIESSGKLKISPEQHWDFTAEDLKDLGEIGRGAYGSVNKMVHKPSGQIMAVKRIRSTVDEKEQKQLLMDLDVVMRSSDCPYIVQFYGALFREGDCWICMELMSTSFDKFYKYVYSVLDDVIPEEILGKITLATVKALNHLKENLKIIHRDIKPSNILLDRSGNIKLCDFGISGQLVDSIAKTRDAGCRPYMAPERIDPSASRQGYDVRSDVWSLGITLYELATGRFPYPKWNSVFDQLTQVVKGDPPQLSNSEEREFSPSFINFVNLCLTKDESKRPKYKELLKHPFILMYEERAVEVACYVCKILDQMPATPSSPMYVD
Description: Binding affinity to MAP2K4 in human NCI-H358 cells at 1 uM by mass spectrometry based pull down assay. The format is cell-based.

The target in test [13] is Actin-related protein 2/3 complex subunit 5 (Homo sapiens) (UniProt O15511). The test is described as follows: Binding affinity to ARPC5 in human NCI-H358 cells at 1 uM by mass spectrometry based pull down assay. The format is cell-based.
The target of test [14] is Protein transport protein Sec16A (Homo sapiens) (UniProt O15027). The test is described as follows: Binding affinity to SEC16A in human NCI-H358 cells at 1 uM by mass spectrometry based pull down assay. The class given is cell-based.
Sequence of Protein transport protein Sec16A (Homo sapiens) (O15027 whole entry): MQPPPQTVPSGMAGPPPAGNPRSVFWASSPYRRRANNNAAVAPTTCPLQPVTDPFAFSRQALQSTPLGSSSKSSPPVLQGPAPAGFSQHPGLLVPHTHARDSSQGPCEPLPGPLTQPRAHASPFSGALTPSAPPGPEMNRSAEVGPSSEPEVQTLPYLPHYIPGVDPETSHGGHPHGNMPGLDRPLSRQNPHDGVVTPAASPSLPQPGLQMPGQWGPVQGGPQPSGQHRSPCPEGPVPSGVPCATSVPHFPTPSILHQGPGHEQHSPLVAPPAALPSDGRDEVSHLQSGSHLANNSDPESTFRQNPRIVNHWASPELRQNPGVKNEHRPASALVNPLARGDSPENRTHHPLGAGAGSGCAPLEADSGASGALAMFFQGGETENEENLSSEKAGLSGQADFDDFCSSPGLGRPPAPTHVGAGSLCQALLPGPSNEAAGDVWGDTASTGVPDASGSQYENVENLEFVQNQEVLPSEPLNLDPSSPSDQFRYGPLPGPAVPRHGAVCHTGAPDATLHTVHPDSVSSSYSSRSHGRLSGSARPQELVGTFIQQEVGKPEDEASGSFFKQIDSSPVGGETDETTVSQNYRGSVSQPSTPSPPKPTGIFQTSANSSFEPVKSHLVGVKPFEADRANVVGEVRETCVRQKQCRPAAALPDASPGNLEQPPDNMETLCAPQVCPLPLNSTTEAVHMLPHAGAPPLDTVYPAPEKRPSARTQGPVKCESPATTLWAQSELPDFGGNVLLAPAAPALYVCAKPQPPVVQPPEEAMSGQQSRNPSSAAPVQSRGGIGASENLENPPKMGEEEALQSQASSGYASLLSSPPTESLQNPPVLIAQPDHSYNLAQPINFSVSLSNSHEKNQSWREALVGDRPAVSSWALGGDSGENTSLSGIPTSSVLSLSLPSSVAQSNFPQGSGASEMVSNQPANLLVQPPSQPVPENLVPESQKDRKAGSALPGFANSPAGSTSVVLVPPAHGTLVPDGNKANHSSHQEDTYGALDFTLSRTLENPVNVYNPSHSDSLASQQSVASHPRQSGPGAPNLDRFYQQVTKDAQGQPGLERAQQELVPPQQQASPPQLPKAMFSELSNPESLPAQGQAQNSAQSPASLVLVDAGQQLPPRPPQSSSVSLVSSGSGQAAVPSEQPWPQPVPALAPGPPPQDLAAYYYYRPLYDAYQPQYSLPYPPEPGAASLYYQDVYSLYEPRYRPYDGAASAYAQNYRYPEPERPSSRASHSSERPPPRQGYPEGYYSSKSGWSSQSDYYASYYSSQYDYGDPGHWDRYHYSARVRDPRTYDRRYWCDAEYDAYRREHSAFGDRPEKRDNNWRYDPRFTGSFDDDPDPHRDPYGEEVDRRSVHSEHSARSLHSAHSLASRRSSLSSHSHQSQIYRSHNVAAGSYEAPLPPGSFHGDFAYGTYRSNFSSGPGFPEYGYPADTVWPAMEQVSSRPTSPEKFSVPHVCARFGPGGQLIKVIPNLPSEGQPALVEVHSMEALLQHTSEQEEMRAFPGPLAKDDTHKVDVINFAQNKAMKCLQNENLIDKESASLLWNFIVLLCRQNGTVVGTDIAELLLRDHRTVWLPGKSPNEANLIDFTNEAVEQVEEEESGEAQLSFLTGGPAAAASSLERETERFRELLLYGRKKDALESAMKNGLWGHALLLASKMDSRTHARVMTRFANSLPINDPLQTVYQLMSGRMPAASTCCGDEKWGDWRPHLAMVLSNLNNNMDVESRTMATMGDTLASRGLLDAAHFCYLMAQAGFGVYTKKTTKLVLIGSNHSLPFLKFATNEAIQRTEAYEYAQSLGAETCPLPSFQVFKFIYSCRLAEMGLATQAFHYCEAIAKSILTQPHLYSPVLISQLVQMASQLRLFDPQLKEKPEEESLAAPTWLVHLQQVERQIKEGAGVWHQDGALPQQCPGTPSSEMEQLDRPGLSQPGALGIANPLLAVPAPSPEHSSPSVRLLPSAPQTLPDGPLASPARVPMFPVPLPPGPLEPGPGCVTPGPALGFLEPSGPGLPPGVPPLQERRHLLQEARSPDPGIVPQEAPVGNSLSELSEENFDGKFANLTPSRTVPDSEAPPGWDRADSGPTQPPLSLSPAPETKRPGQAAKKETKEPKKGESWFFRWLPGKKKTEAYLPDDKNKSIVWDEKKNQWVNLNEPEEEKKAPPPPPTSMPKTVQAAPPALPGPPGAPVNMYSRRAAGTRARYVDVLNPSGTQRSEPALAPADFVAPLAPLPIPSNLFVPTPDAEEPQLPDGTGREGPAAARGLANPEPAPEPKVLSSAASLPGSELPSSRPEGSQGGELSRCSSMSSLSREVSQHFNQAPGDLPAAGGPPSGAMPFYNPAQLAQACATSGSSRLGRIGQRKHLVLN
For test [15], the target named is Glycogen synthase kinase-3 beta (Homo sapiens) (UniProt P49841). Description: Binding affinity to GSK3B in human NCI-H358 cells at 1 uM by mass spectrometry based pull down assay. The class given is cell-based.
Test [16] deals with Casein kinase II subunit beta (Homo sapiens) (UniProt P67870). Description: Binding affinity to CSNK2B in human NCI-H23 cells at 1 uM by mass spectrometry based pull down assay. The class given is cell-based.
Sequence of Casein kinase II subunit beta (Homo sapiens) (P67870 whole entry): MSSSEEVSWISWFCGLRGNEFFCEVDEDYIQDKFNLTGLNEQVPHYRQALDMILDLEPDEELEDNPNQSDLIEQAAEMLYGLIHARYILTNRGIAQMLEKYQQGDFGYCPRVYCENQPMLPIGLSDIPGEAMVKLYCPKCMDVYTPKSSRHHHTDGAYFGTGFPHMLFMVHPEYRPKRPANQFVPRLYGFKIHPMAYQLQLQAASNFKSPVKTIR
Test [17] deals with Interleukin enhancer-binding factor 2 (Homo sapiens) (UniProt Q12905). The test is described as follows: Binding affinity to ILF2 in human NCI-H23 cells at 1 uM by mass spectrometry based pull down assay. The format is cell-based.
Sequence of Interleukin enhancer-binding factor 2 (Homo sapiens) (Q12905 whole entry): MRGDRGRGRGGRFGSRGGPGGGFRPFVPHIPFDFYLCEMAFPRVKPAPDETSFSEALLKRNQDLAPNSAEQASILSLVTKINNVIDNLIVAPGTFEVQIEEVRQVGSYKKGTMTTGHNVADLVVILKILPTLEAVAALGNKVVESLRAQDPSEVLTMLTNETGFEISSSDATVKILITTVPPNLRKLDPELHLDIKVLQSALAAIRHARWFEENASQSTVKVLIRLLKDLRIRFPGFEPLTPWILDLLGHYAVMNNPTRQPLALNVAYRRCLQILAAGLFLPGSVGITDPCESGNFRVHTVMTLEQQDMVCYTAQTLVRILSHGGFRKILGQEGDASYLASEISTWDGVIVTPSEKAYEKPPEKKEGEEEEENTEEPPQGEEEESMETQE
The target of test [18] is Serine/threonine-protein kinase TBK1 (Homo sapiens) (UniProt Q9UHD2). The test is described as follows: Inhibition of TBK1 in human SKCO1 cells at 1 uM after 4 hrs using biotin labeled DIKPGNIMR probe by mass-spectrometric analysis relative to control. The format is cell-based.
Test [19] has as its target Serine/threonine-protein kinase RIO3 (Homo sapiens) (UniProt O14730). The test is described as follows: Inhibition of full length human RIOK3 (1 to 519 residues) expressed in bacterial expression system assessed as enzyme activity at 10 uM by KINOMEScan assay relative to control. Details: scale not given: the % may be the effect or the level left. An outline of the steps: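 In vitro ATP-site competition binding assay (KinomeScan) across a panel of 456 kinases. Compound was tested at 1 and 10 μM. The read-out is the binding inhibition score relative to control.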

In test [20] the target is Mast/stem cell growth factor receptor Kit (Homo sapiens) (UniProt P10721). Description: Inhibition of human KIT (571 to 952 residues) expressed in bacterial expression system assessed as enzyme activity at 1 uM by KINOMEScan assay relative to control. Details: scale not given: the % may be the effect or the level left. An outline of the steps: (§1)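 In vitro ATP-site competition binding assay across a panel of 456 kinases, with compound tested at 1 and 10 μM.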
Sequence of Mast/stem cell growth factor receptor Kit (Homo sapiens) (P10721 whole entry, the tested form may be a part): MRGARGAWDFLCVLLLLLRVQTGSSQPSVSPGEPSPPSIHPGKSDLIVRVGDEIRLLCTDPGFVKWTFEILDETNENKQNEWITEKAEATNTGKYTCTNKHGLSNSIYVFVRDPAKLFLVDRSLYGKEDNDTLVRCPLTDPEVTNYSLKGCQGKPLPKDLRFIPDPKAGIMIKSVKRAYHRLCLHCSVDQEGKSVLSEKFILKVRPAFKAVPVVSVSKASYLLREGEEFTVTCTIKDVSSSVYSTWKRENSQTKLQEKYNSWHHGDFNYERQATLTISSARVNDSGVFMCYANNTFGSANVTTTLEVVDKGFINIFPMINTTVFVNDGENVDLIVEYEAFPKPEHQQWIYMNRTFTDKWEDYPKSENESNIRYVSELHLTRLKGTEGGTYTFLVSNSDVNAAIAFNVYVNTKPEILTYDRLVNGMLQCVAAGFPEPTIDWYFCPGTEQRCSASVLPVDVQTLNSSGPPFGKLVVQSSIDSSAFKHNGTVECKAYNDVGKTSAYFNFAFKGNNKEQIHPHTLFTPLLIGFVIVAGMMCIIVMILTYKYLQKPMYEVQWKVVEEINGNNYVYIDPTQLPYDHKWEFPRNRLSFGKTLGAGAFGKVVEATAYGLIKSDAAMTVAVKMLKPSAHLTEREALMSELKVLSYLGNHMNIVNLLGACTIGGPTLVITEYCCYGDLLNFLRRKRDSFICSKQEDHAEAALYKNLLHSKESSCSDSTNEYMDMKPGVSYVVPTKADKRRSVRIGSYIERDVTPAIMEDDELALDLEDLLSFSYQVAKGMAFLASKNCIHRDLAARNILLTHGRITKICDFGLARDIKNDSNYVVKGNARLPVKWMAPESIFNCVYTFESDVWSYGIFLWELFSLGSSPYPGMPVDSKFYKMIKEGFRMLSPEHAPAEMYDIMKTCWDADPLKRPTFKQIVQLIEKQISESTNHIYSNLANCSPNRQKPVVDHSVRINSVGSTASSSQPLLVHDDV

Test [21] addresses T2, Dual specificity mitogen-activated protein kinase kinase 5 (Homo sapiens) (UniProt Q13163).
T2 sequence (whole entry): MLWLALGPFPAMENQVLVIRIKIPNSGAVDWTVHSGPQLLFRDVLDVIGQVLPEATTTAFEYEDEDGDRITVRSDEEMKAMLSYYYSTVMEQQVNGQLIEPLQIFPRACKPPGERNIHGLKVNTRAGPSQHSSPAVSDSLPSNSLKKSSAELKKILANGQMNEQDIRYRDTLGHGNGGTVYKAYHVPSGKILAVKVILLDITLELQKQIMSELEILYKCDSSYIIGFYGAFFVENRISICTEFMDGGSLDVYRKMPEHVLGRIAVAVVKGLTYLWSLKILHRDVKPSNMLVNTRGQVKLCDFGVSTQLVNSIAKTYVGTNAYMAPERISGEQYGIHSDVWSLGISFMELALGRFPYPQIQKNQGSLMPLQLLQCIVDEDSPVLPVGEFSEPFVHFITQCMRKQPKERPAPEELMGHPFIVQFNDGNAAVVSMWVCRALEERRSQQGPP
Description: Inhibition of human MEK5 (98 to 448 residues) expressed in mammalian expression system assessed as enzyme activity at 1 uM by KINOMEScan assay relative to control. Details: scale not given: the % may be the effect or the level left. An outline of the steps:
as §1

In test [22] the target is Platelet-derived growth factor receptor beta (Homo sapiens) (UniProt P09619). Description: Inhibition of human PDGFRB (582 to 1009 residues) expressed in bacterial expression system assessed as enzyme activity at 1 uM by KINOMEScan assay relative to control. Details: scale not given: the % may be the effect or the level left. The method, boiled down:
as §1

Test [23] deals with Vascular endothelial growth factor receptor 1 (Homo sapiens) (UniProt P17948). The test is described as follows: Inhibition of human FLT1 (781 to 1239 residues) expressed in bacterial expression system assessed as enzyme activity at 10 uM by KINOMEScan assay relative to control. Details: scale not given: the % may be the effect or the level left. An outline of the steps: as §1

Calls of active or inactive are those of the source. The calls are words filed in the database; no cut-off is given here.

Sequence of Importin subunit beta-1 (Homo sapiens) (Q14974 whole entry): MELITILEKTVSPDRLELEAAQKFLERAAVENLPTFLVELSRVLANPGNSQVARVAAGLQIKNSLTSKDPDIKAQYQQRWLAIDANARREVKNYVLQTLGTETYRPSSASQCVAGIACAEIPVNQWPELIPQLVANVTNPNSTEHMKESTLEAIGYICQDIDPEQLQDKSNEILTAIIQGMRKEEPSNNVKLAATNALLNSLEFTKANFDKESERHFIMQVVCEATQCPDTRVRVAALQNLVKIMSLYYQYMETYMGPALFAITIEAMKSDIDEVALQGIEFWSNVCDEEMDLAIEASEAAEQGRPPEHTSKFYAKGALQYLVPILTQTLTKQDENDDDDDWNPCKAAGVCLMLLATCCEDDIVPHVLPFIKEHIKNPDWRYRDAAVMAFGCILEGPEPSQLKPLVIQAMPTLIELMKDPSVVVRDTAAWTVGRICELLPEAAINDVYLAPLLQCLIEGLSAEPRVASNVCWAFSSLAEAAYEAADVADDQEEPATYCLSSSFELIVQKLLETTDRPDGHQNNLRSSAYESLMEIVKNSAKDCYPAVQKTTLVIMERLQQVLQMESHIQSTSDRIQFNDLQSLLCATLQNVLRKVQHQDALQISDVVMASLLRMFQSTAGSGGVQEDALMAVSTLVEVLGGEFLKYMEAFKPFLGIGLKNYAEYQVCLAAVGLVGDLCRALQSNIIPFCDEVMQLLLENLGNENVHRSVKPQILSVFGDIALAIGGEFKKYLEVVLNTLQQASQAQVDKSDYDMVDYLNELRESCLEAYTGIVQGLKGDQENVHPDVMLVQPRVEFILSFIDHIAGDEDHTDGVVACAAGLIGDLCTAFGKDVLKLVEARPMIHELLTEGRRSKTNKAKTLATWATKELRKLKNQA

For the molecule `C=CC(=O)Nc1ccccc1Nc1nc(Nc2ccc(N3CCN(CCOCCOCCOCCNC(=O)CCCC[C@@H]4SC[C@@H]5NC(=O)N[C@@H]54)CC3)cc2)ncc1Cl`, the result in [1], in test [2], in test [3], in [4], in [5] and in test [6] was Active. The result in [7], in [8], in test [9], in test [10], in test [11] and in test [12] was Active. In addition, the result in test [13], in test [14], in test [15], in test [16] and in test [17] was Active.
Consider `C=CC(=O)Nc1ccccc1Nc1nc(Nc2ccc(N3CCN(C)CC3)cc2)ncc1Cl`, for which, in test [18], the inhibition (as a rule, the change of the read-out against control, counted positive when it falls) was determined as 59.3%.
Turning to `COc1cc(O)c2c(c1)/C=C/C[C@H](O)[C@H](O)C(=O)/C=C\C[C@H](C)OC2=O`, the Activity stood at 0% in test [19]; 20% in test [20]; 0.2% in test [21]; 1.5% in test [22]; 0.5% in test [23].

(Values after ChEMBL document CHEMBL4118021, “Studies of TAK1-centered polypharmacology with novel covalent TAK1 inhibitors” (Bioorg Med Chem, 2017).)
